ABCB6 inh MLPCN: human ABCB6 transporter inhibition; Q9NP58; K562-ABCB6 porphyrin accumulation, flow cytometry, 1 h; active compounds read low; fluorescence ratio to DMSO, % at 10 µM; 360,000 compounds, 0.19% hits; AID 602162;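 active means fluorescence ratio to DMSO below 75%, the collection mean minus 3 SD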;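 further: signal is porphyrin accumulated inside mitochondria; 100% equals median channel fluorescence of DMSO control wells; lower ratio means ABCB6 inhibition with less porphyrin fluorescence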
Target sequence (Q9NP58 whole entry, looked up): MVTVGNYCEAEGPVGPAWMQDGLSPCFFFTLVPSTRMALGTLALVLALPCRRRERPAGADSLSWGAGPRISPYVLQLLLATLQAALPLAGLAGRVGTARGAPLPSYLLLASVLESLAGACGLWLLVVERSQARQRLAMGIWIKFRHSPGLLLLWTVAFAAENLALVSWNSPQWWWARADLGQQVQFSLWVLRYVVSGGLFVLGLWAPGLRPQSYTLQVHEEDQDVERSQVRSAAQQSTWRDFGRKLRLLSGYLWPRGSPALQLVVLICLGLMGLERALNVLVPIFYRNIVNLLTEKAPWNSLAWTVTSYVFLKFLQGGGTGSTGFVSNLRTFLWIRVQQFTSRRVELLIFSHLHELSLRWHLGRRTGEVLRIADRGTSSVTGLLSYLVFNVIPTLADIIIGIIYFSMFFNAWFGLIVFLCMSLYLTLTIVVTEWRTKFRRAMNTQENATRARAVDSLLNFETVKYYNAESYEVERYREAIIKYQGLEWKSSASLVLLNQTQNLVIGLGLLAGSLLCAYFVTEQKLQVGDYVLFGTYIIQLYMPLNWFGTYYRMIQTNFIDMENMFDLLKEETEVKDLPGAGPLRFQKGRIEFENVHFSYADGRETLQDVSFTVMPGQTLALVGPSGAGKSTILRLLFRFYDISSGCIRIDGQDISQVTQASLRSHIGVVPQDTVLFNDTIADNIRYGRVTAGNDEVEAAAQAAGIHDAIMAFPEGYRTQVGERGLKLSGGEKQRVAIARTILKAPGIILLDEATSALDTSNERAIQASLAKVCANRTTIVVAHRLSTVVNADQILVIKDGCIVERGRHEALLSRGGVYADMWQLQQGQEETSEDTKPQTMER
FAS-TE inh: blocks the thioesterase domain of human fatty acid synthase; P49327; recombinant FAS-TE, OMFH fluorogenic substrate, fluorescence endpoint; inhibition, % at 15 µM; 360,000 compounds, 0.67% hits; AID 602261;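 active means compounds whose normalised, plate-corrected inhibition of enzyme fluorescence in the single-dose primary screen is 50% or more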;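 further: 0% = DMSO with enzyme and 100% = substrate without enzyme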
SENP1 FRET inh: blocks the human SENP1 SUMO protease catalytic domain; recombinant SENP1 catalytic domain, CyPet-SUMO1-YPet FRET cleavage; AID 624204; Q9P0U3; 360,000 compounds, 0.21% hits; inhibition, % at 10 µM;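 active means inhibition at least 30% at 10 µM, raw YFP signal under a set limit, fluorescence ratio 0.5 to 1.5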;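 further: 0% = enzyme with DMSO and 100% = no enzyme wells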
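Test system: recombinant human SENP1 catalytic domain, His6-tagged / Medium: pH 8 Tris buffer with EDTA, NaCl, BME, BSA, NP40, catalase / Also added: SUMO1 FRET substrate flanked by Cypet and Ypet, 25 nM / Times: 50 min reaction at room temperature / Signal: FRET, CFP and YFP emission / Control set: no-enzyme low control and enzyme-plus-DMSO high control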
iPSC survival up: enhancers of human iPSC single-cell survival | hiPSC single-cell survival, ATPlite luminescence; 100% = ROCK inhibitor wells, 0% = DMSO | survival enhancement, % at 20 µM | 360,000 compounds, 0.044% hits; in the data active means survival enhancement above about 18%;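 further: cells exposed to compounds for 16 hours before the ATP read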
ABCB6 blocker 1: inhibitors of human ABC transporter ABCB6; ratio response (% of DMSO), % at 10 µM; 700 tested, under 10 active; shares compounds with ABCB6 inh MLPCN; K562-ABCB6 porphyrin accumulation, flow cytometry, 1 h; active compounds read low;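 active means repeat-averaged ratio response below 75% of DMSO, the collection mean minus 3 SD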;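 further: median porphyrin fluorescence at 575 nm with 488 nm excitation from mitochondria; lower ratio means less porphyrin signal so ABCB6 inhibition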
* marks the source's active call; other numbers are inactive results. Hits are enriched below; roughly 1.1% of the tested compounds scored in any of these assays.

Screening CC(=O)CN1C(=O)NC(c2ccccc2)(c2ccccc2)C1=O returned ABCB6 inh MLPCN 46.0*, FAS-TE inh -4.2, SENP1 FRET inh -0.6, iPSC survival up -0.5 and ABCB6 blocker 1 104.0.
For O=C(CSc1nc2c(c(=O)[nH]1)CCCC2)Nc1ccc(Cl)cc1F the results were ABCB6 inh MLPCN 70.0*, FAS-TE inh -5.0, SENP1 FRET inh 1.1, iPSC survival up 0.2 and ABCB6 blocker 1 104.0.
`CC1CCN(S(=O)(=O)c2ccc(NC(=O)Cc3ccc(S(=O)(=O)N4CCOCC4)s3)cc2)CC1` gave ABCB6 inh MLPCN 94.0, FAS-TE inh 42.8, SENP1 FRET inh -7.8 and iPSC survival up -0.5.
Cc1ccccc1NC(=S)NC(NC(=O)COc1ccccc1)C(Cl)(Cl)Cl (stereo not drawn) was read as ABCB6 inh MLPCN 97.0, FAS-TE inh 3.6, SENP1 FRET inh 1.0 and iPSC survival up -0.3.
For O=C(Nc1nnc(-c2ccc(F)cc2)o1)c1cc(Cl)sc1Cl the results were ABCB6 inh MLPCN 100.0, FAS-TE inh -0.4, SENP1 FRET inh 3.1 and iPSC survival up 0.3.
Screening COc1ccc(C(=O)C2CCCN(C(=O)c3cccs3)C2)cc1F (stereo not drawn) returned ABCB6 inh MLPCN 71.0*, FAS-TE inh -13.0, SENP1 FRET inh 1.5, iPSC survival up -0.1 and ABCB6 blocker 1 99.0.
Screening COc1ccc2c(c1OC)C(=O)N(c1ccc3c(c1)CCC3)C2=O returned ABCB6 inh MLPCN 63.0*, FAS-TE inh -0.6, SENP1 FRET inh -8.5, iPSC survival up 4.9 and ABCB6 blocker 1 98.0.
Cc1ccc(C)c(SCC(=O)Nc2cccc(S(=O)(=O)NC3=NCCCCC3)c2)c1 was read as ABCB6 inh MLPCN 90.0, FAS-TE inh -4.9, SENP1 FRET inh 1.0 and iPSC survival up -3.1.
For NS(=O)(=O)c1ccc(CCNC(=O)CCCNC(=O)c2ccc(Cl)cc2)cc1 the results were ABCB6 inh MLPCN 67.0*, FAS-TE inh -4.6, SENP1 FRET inh 0.7, iPSC survival up -0.3 and ABCB6 blocker 1 98.0.
`COc1ccc(C(=O)Nn2c(C)nc3ccccc3c2=O)cc1` gave ABCB6 inh MLPCN 74.0*, FAS-TE inh -2.4, SENP1 FRET inh 0.7, iPSC survival up -0.1 and ABCB6 blocker 1 100.0.
`O=[N+]([O-])c1ccc(-c2cnc[nH]2)cc1` gave ABCB6 inh MLPCN 98.0, FAS-TE inh -0.6, SENP1 FRET inh 3.5 and iPSC survival up 0.7.
`CCN(CC)S(=O)(=O)c1ccc(C)c(NC(=O)CN2C(=O)NC3(CCCC3)C2=O)c1` gave ABCB6 inh MLPCN 74.0*, FAS-TE inh 0.5, SENP1 FRET inh -0.2, iPSC survival up -0.4 and ABCB6 blocker 1 96.0.
For Cc1ccc(C(=O)c2coc3cc([N+](=O)[O-])c(O)c([N+](=O)[O-])c23)cc1 the results were ABCB6 inh MLPCN 105.0, FAS-TE inh 4.7, SENP1 FRET inh 5.4 and iPSC survival up -0.7.
`CN(C)CCN(C(=O)c1ccc2c(c1)OCCO2)c1nc2cc3c(cc2s1)OCO3` gave ABCB6 inh MLPCN 99.0, FAS-TE inh 5.4, SENP1 FRET inh 0.2 and iPSC survival up -0.6.
Screening CCOc1cc(C2C(C#N)=C(N)OC(C)=C2C(C)=O)cc(Br)c1O (stereo not drawn) returned ABCB6 inh MLPCN 98.0, FAS-TE inh -15.2, SENP1 FRET inh -36.1 and iPSC survival up 6.5.
For CC(C)c1ccc(OCC(=O)Nc2ccc(OC(F)(F)F)cc2)cc1 the results were ABCB6 inh MLPCN 63.0*, FAS-TE inh -0.3, SENP1 FRET inh -1.8, iPSC survival up 0.6 and ABCB6 blocker 1 99.0.
For CC(=O)Oc1cccc(/C=C2\Sc3ccccc3C2=O)c1 the results were ABCB6 inh MLPCN 72.0*, FAS-TE inh 2.8, SENP1 FRET inh -64.7, iPSC survival up -0.6 and ABCB6 blocker 1 96.0.
`Cc1ccc(-c2nc3s/c(=C\c4ccco4)c(=O)n3n2)cc1` gave ABCB6 inh MLPCN 70.0*, FAS-TE inh -1.7, SENP1 FRET inh 10.6, iPSC survival up 3.6 and ABCB6 blocker 1 103.0.
`COc1ccc(-c2cnn3c(N)c(S(=O)(=O)C(C)(C)C)cnc23)cc1` gave ABCB6 inh MLPCN 68.0*, FAS-TE inh 12.4, SENP1 FRET inh 5.5, iPSC survival up -1.2 and ABCB6 blocker 1 97.0.
For COC(=O)[C@H](CCSC)NC(=O)Nc1ccc(C)c(C)c1 the results were ABCB6 inh MLPCN 69.0*, FAS-TE inh -9.7, SENP1 FRET inh -1.5, iPSC survival up 0.7 and ABCB6 blocker 1 101.0.
COc1ccccc1Cn1c(=S)[nH]c2cc(C(=O)N3CCCC3)ccc2c1=O was read as ABCB6 inh MLPCN 99.0, FAS-TE inh -1.2, SENP1 FRET inh 2.4 and iPSC survival up -0.1.
Cc1ccc(Nc2nc(-c3cccnc3)nc3ccccc23)cc1 was read as ABCB6 inh MLPCN 71.0*, FAS-TE inh 16.2, SENP1 FRET inh -2.6, iPSC survival up -0.7 and ABCB6 blocker 1 98.0.
Screening Cc1ccc(NC(=O)CCn2c(=O)c3cccn3c3ccccc32)cc1C returned ABCB6 inh MLPCN 104.0, FAS-TE inh 9.2, SENP1 FRET inh -0.7 and iPSC survival up 3.3.
CC(C)(C)c1nc2scc(-c3ccc(Cl)cc3)c2c(=O)o1 was read as ABCB6 inh MLPCN 89.0, FAS-TE inh -2.0, SENP1 FRET inh -0.2 and iPSC survival up 6.0.
For c1ccc(COc2cccc(-c3cc4nc(NCc5ccc6c(c5)OCO6)ccn4n3)c2)cc1 the results were ABCB6 inh MLPCN 68.0*, FAS-TE inh 23.0, SENP1 FRET inh -4.5, iPSC survival up 1.3 and ABCB6 blocker 1 97.0.
Screening CCCNC(=O)CCc1nnc2ccc(N3CCC(C)CC3)nn12 returned ABCB6 inh MLPCN 98.0, FAS-TE inh -1.4, SENP1 FRET inh -0.1, iPSC survival up 0.2 and ABCB6 blocker 1 95.0.
Screening CCOC(=O)c1ccc(N2C(=O)Cc3ccccc3C2=O)cc1 returned ABCB6 inh MLPCN 95.0, FAS-TE inh -1.3, SENP1 FRET inh -0.9 and iPSC survival up -0.4.
Screening CCCCOCCCNCc1cccn1CCN1CCOCC1 returned ABCB6 inh MLPCN 66.0*, FAS-TE inh -1.6, SENP1 FRET inh -1.2, iPSC survival up 1.4 and ABCB6 blocker 1 100.0.
CC(C(=O)NC(=O)NC1CCCCC1)N1CCN(C(c2ccccc2)c2ccccc2)CC1 (stereo not drawn) was read as ABCB6 inh MLPCN 73.0*, FAS-TE inh 19.5, SENP1 FRET inh -2.1, iPSC survival up -0.5 and ABCB6 blocker 1 100.0.
`O=C(NCc1ccccc1)C(CCc1ccccc1)n1c(=O)c(-c2ccccc2)nc2ccccc21` (stereo not drawn) gave SENP1 FRET inh -4.5.
`COc1ccc(NC(=O)C(Cl)=C(Cl)Cl)cn1` gave ABCB6 inh MLPCN 103.0, FAS-TE inh -3.6, SENP1 FRET inh 3.7 and iPSC survival up -0.9.
